# Laboratory results: ChEMBL document CHEMBL1671794, “Synthesis and SAR studies on azetidine-containing dipeptides as HCMV inhibitors” (Bioorg Med Chem, 2011)
# Active and inactive are the calls of the source. The calls are words filed in the database; no cut-off is given here.
# Legend:
# Human alphaherpesvirus 3 [1] = assay: Antiviral activity against Thymidine kinase-positive Varicella-zoster virus Oka infected in HELF assessed as virus-induced cytopathogenicity after 5 days by microscopy; assay type: functional; conditions: Human alphaherpesvirus 3, strain Oka vaccine, 120 h
# Human alphaherpesvirus 3 [2] = assay: Antiviral activity against Thymidine kinase-deficient Varicella-zoster virus 07-1 infected in HELF assessed as virus-induced cytopathogenicity after 5 days by microscopy; assay type: functional, organism-based; conditions: Human alphaherpesvirus 3, 07-1, HELF, 120 h
# Human betaherpesvirus 5 = assay: Antiviral activity against human cytomegalovirus infected in HELF assessed as decrease in plaque formation after 7 days by microscopy; assay type: functional, organism-based; conditions: Human betaherpesvirus 5, HELF, 168 h
# Outline: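 Confluent HEL fibroblasts were infected with HCMV Davis strain at 100 PFU per well. After 2 h, residual virus was removed and compound-containing medium was added in duplicate. Cells were incubated for 7 days at 37 °C, then ethanol-fixed and Giemsa-stained, and cytopathogenicity was scored microscopically.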
# [3] = Cytotoxicity against HELF cells assessed as after 3 days by Coulter counting analysis; assay type: cell-based; conditions: human; for MCC at 72 h / CC50 at 72 h: HELF cells; for CC50: helf, 72 h
# Outline: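 HEL cells were seeded at 5 × 10^3 cells/well and allowed to grow for 24 h before compound dilutions were added. After 3 days at 37 °C, cells were counted with a Coulter Counter.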
# Influenza A virus [4] = assay: Antiviral activity against Influenza A virus H1N1 infected in MDCK assessed as virus-induced cytopathogenicity at 20 to 100 uM after 4 days by microscopy; assay type: functional, organism-based
# Outline: (§1)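 Near-confluent MDCK (influenza) or confluent HEL monolayers were inoculated with 100 CCID50 of virus. After 1-h adsorption, residual virus was removed, and cells were incubated with fivefold serial dilutions of compound. Cytopathicity was scored microscopically once untreated infected controls reached complete CPE. Minimal cytotoxic concentration was read as microscopically visible alteration of cell morphology.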
# Human respirovirus 3 = assay: Antiviral activity against parainfluenza-3 infected in african green monkey Vero cells assessed as virus-induced cytopathogenicity at 20 to 100 uM after 4 days by microscopy; assay type: functional, organism-based
# Outline: (§2)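 Confluent cell monolayers were inoculated with 100 CCID50 of virus. After 1 h of adsorption, residual virus was removed and cultures were incubated with fivefold serial compound dilutions. Cytopathicity was scored microscopically once it was complete in the untreated infected controls.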
# Feline coronavirus = assay: Antiviral activity against Feline coronavirus infected in CrFK assessed as virus-induced cytopathogenicity at 20 to 100 uM after 4 days by microscopy; assay type: functional, organism-based; outline: as §2
# Influenza A virus [5] = assay: Antiviral activity against Influenza A virus H3N2 infected in MDCK assessed as virus-induced cytopathogenicity at 20 to 100 uM after 4 days by microscopy; assay type: functional, organism-based; outline: as §1
# [6] = tested on: Vesicular stomatitis virus; assay: Antiviral activity against Vesicular stomatitis virus infected in HELF assessed as virus-induced cytopathogenicity at 20 to 100 uM after 4 days by microscopy; assay type: functional, organism-based; outline: as §1
# Human alphaherpesvirus 2 = assay: Antiviral activity against Human herpesvirus 2 strain G infected in HELF assessed as virus-induced cytopathogenicity at 20 to 100 uM after 4 days by microscopy; assay type: functional, organism-based; outline: as §2
# Influenza A virus [7] = assay: Antiviral activity against Influenza A virus infected in MDCK assessed as virus-induced cytopathogenicity at 20 to 100 uM after 4 days by microscopy; assay type: functional, organism-based; outline: as §1
# Sindbis virus = assay: Antiviral activity against Sindbis virus infected in african green monkey Vero cells assessed as virus-induced cytopathogenicity at 20 to 100 uM after 4 days by microscopy; assay type: functional, organism-based; outline: as §2
# [8] = tested on: Mammalian orthoreovirus 1; assay: Antiviral activity against reovirus-1 infected in african green monkey Vero cells assessed as virus-induced cytopathogenicity at 20 to 100 uM after 4 days by microscopy; assay type: functional, organism-based; outline: as §2
# Human alphaherpesvirus 1 = assay: Antiviral activity against Human herpesvirus 1 strain KOS infected in HELF assessed as virus-induced cytopathogenicity at 20 to 100 uM after 4 days by microscopy; assay type: functional, organism-based; outline: as §2
# Coxsackievirus B4 = assay: Antiviral activity against coxsackievirus B4 infected in african green monkey Vero cells assessed as virus-induced cytopathogenicity at 20 to 100 uM after 4 days by microscopy; assay type: functional, organism-based; outline: as §2
Structure (SMILES),EC50 (Human betaherpesvirus 5) [µM],MCC at 72 h [3] [µM],CC50 [3] [µM],further results
CC(C)CNC(=O)[C@H](C)NC(=O)[C@]1(Cc2ccccc2)CCN1C(=O)OCc1ccccc1,63,> 100,> 100,IC50 (Human alphaherpesvirus 3 [1]): > 100 µM; IC50 (Human alphaherpesvirus 3 [2]): 64.8 µM
C[C@H](NC(=O)[C@@]1(Cc2ccccc2)CCN1C(=O)OCc1ccccc1)C(=O)NC1CCCCC1,> 20,100,46,
C[C@H](NC(=O)[C@@]1(Cc2ccccc2)CCN1C(=O)OCc1ccccc1)C(=O)NC(C)(C)C (mixture of isomers),49,> 100,> 100,IC50 (Human alphaherpesvirus 3 [1]): 63 µM; IC50 (Human alphaherpesvirus 3 [2]): 60 µM
Nc1nc(O)c2ncn(COC(CO)CO)c2n1 [GANCICLOVIR],7,≥ 1580,580,
C[C@H](NC(=O)[C@@]1(Cc2ccccc2)CCN1C(=O)OCc1ccccc1)C(=O)NCc1ccccc1 (racemic),> 4,≥ 20,42,
NC(=O)[C@H](Cc1ccccc1)NC(=O)[C@]1(Cc2ccccc2)CCN1C(=O)OCc1ccccc1,> 20,100,33,
C[C@H](NC(=O)[C@]1(Cc2ccccc2)CCN1C(=O)OCc1ccccc1)C(=O)N(C)C,> 100,> 100,> 100,
C[C@H](NC(=O)[C@]1(Cc2ccccc2)CCN1C(=O)OCc1ccccc1)C(N)=O,32,> 50,50,
C[C@@H](NC(=O)[C@@]1(Cc2ccccc2)CCN1C(=O)OCc1ccccc1)C(N)=O,> 100,> 100,> 100,
C[C@H](NC(=O)[C@]1(Cc2ccccc2)CCN1S(=O)(=O)c1ccc2ccccc2c1)C(N)=O,> 100,> 100,> 100,IC50 (Human alphaherpesvirus 3 [1]): > 100 µM; IC50 (Human alphaherpesvirus 3 [2]): 76.5 µM
C[C@H](NC(=O)[C@]1(Cc2ccccc2)CCN1C(=O)OCc1ccccc1)C(=O)NC(C)(C)C,45,> 100,,IC50 (Human alphaherpesvirus 3 [2]): 62.5 µM
C[C@H](NC(=O)[C@]1(Cc2ccccc2)CCN1C(=O)CCc1ccccc1)C(N)=O,> 100,100,,CC50 at 72 h [3]: > 100 µM
C[C@H](NC(=O)[C@]1(Cc2ccccc2)CCN1C(=O)Oc1cccc2ccccc12)C(N)=O,45,> 100,> 100,IC50 (Human alphaherpesvirus 3 [1]): 47.7 µM; IC50 (Human alphaherpesvirus 3 [2]): 47.7 µM
NC(=O)[C@H](CCC(=O)O)NC(=O)C1(Cc2ccccc2)CCN1C(=O)OCc1ccccc1 (mixture of isomers),> 100,> 100,> 100,
C[C@H](NC(=O)[C@]1(Cc2ccccc2)CCN1C(=O)OCc1ccccc1Cl)C(N)=O,> 20,> 100,> 100,
NC(=O)[C@H](Cc1ccccc1)NC(=O)[C@@]1(Cc2ccccc2)CCN1C(=O)OCc1ccccc1,> 20,100,37,
C[C@H](NC(=O)[C@]1(Cc2ccccc2)CCN1C(=O)OCC1c2ccccc2-c2ccccc21)C(N)=O,> 4,20,14,Activity (Influenza A virus [4]): inactive; Activity (Human respirovirus 3): inactive; Activity (Feline coronavirus): inactive; Activity (Influenza A virus [5]): inactive; Activity [6]: inactive; Activity (Human alphaherpesvirus 2): inactive; Activity (Influenza A virus [7]): inactive; Activity (Sindbis virus): inactive; Activity [8]: inactive; Activity (Human alphaherpesvirus 1): inactive; Activity (Coxsackievirus B4): inactive

Structure (SMILES),EC50 (Human betaherpesvirus 5) [µM],MCC at 72 h [3] [µM],CC50 [3] [µM],further results
CC(C)C[C@H](NC(=O)[C@@]1(Cc2ccccc2)CCN1C(=O)OCc1ccccc1)C(N)=O,45,> 100,66,
C[C@H](NC(=O)[C@H](Cc1ccccc1)NC(=O)OCc1ccccc1)C(N)=O,> 100,> 100,> 100,
NCCCC[C@H](NC(=O)C1(Cc2ccccc2)CCN1C(=O)OCc1ccccc1)C(N)=O (mixture of isomers),> 100,> 100,> 100,
C[C@H](NC(=O)[C@]1(Cc2ccccc2)CCN1C(=O)OCc1ccccc1)C(=O)NCc1ccccc1,> 20,100,,
C[C@H](NC(=O)[C@@]1(Cc2ccccc2)CCN1C(=O)OCc1ccccc1)C(=O)N(C)C,> 100,> 100,,
CC(C)[C@H](NC(=O)[C@]1(Cc2ccccc2)CCN1C(=O)OCc1ccccc1)C(N)=O,,> 100,100,
CC(C)C[C@H](NC(=O)[C@]1(Cc2ccccc2)CCN1C(=O)OCc1ccccc1)C(N)=O,> 20,100,50,
CC(C)[C@H](NC(=O)[C@@]1(Cc2ccccc2)CCN1C(=O)OCc1ccccc1)C(N)=O,> 100,> 100,85,
C[C@H](NC(=O)[C@]1(Cc2ccccc2)CCN1C(=O)OCc1ccccc1)C(=O)NC1CCCCC1,> 100,> 100,> 100,
C[C@H](NC(=O)[C@]1(Cc2ccccc2)CCN1C(=O)Oc1ccccc1)C(N)=O,> 20,> 100,> 100,IC50 (Human alphaherpesvirus 3 [1]): 69 µM; IC50 (Human alphaherpesvirus 3 [2]): 858 µM
C[C@H](NC(=O)[C@]1(Cc2ccccc2)CCN1C(=O)OCc1ccc([N+](=O)[O-])cc1)C(N)=O,> 20,100,,IC50 (Human alphaherpesvirus 3 [1]): > 100 µM; IC50 (Human alphaherpesvirus 3 [2]): 67 µM; CC50 at 72 h [3]: > 100 µM
C[C@H](NC(=O)[C@]1(Cc2ccccc2)CCN1C(=O)N[C@@H](C)c1ccccc1)C(N)=O,> 100,> 100,> 100,
C[C@H](NC(=O)[C@H](Cc1ccccc1)NC(=O)OCc1ccccc1)C(=O)NC(C)(C)C,> 100,> 100,> 100,
C[C@@H](NC(=O)[C@]1(Cc2ccccc2)CCN1C(=O)OCc1ccccc1)C(N)=O,63,> 100,36,
CC(C)CNC(=O)[C@H](C)NC(=O)[C@@]1(Cc2ccccc2)CCN1C(=O)OCc1ccccc1,> 100,> 100,,
C[C@H](NC(=O)[C@]1(Cc2ccccc2)CCN1C(=O)NCc1ccccc1)C(N)=O,> 100,> 100,> 100,
Nc1nc2c(ncn2COCCO)c(=O)[nH]1 [ACYCLOVIR],,> 1780,> 1780,
